Publication PMC9214341 (Acta Pharmaceutica Sinica. B, 2021)

Assays:
[1] = test system: tumor infiltrating immune cells; assay: Flow cytometry analysis of tumor-infiltrating immune cells; type: in vivo, BALB/c mice; conditions: CT26 tumor-bearing mice, 16 mg/kg daily, 5 days
Method in brief: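 Tumor-bearing mice (n = 5) got vehicle or test compound. Tumors were cut up and digested in RPMI 1640 with 0.1% type IV collagenase and 0.01% DNase I at 37 °C for 45 min, passed through a 70 μm strainer, and red cells lysed. Cells were Fc-blocked on ice for 15 min and surface-stained on ice for 30 min. MDSCs were scored as a proportion of CD45⁺ cells (mean ± SEM).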

CT26 cells = assay: SRB cell proliferation assay, CT26; type: cell-based, murine; conditions: gradient concentrations, 72 h
MC38 cells = assay: SRB cell proliferation assay, MC38; type: cell-based, murine; conditions: gradient concentrations, 72 h

O=C(/C=C/c1cccnc1)NCCCCC1CCN(C(=O)c2ccccc2)CC1 [FK866]
infiltrating MDSCs in CT26 tumors [1]: did not affect
cell growth sensitivity (CT26 cells): did not show the apparent growth dependency
cell growth sensitivity (MC38 cells): did not show the apparent growth dependency
